Source: ChEMBL document CHEMBL1127574, “Design and synthesis of ellipticinium salts and 1,2-dihydroellipticines with high selectivities against human CNS cancers in vitro” (1994)

Assays:
Assay type in all cases: functional
LXFL 529 = assay: Tested in vitro for cytotoxicity in LXFL-529 cell line of Non-Small Cell Lung Cancer; conditions: Homo sapiens, read-out: Log TGI (converted)
Procedure, shortened: (§1)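 Compounds dissolved in DMSO, then diluted 500-fold into aqueous medium. The resulting aqueous solutions or suspensions were added to the cultured human tumour cell lines, and the cells were exposed for 48 h. Growth was read colorimetrically in one of two ways: a metabolic assay in which viable cells reduce a tetrazolium salt to a formazan dye, or a protein stain for total cellular protein.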

A549 = assay: Tested in vitro for cytotoxicity in A549/ATCC cell lines; conditions: Homo sapiens; procedure, shortened: as §1
SK-MEL-2 = assay: Tested in vitro for cytotoxicity in SK-MEL-2 cell line of Melanoma; conditions: Homo sapiens, read-out: Log TGI (converted); procedure, shortened: as §1
U-251 = assay: Tested in vitro for cytotoxicity in U251 cell line of CNS Cancer; conditions: Homo sapiens, read-out: Log TGI (converted)
Procedure, shortened: (§2)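 Compounds dissolved in DMSO and diluted 500-fold into aqueous medium; aliquots of the resulting solutions or suspensions added to cultured human tumor cells for 48 h. Growth read colorimetrically, either by tetrazolium reduction to formazan by viable cells or by protein staining of total cellular protein.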

HOP-18 = assay: Tested in vitro for cytotoxicity in HOP-18 cell line of Non-Small Cell Lung Cancer; conditions: Homo sapiens, read-out: Log TGI (converted); procedure, shortened: as §1
Malme-3M = assay: Tested in vitro for cytotoxicity in MALME-3M; conditions: Homo sapiens; procedure, shortened: as §1
DMS-114 = assay: Tested in vitro for cytotoxicity in DMS114 cell lines; conditions: Homo sapiens; procedure, shortened: as §1
RXF 631 = assay: Tested in vitro for cytotoxicity in RXF-631 cell line of Renal cancer; conditions: Homo sapiens, read-out: Log TGI (converted); procedure, shortened: as §1
SK-MEL-28 = assay: Tested in vitro for cytotoxicity in SK-MEL-28 cell line of Melanoma; conditions: Homo sapiens, read-out: Log TGI (converted); procedure, shortened: as §1
SNB-78 = assay: Tested in vitro for cytotoxicity in SNB-78 cell line of CNS Cancer; conditions: Homo sapiens, read-out: Log TGI (converted); procedure, shortened: as §2
HOP-62 = assay: Tested in vitro for cytotoxicity in HOP-62 cell line of Non-Small Cell Lung Cancer; conditions: Homo sapiens, read-out: Log TGI (converted); procedure, shortened: as §1
MOLT-4 = assay: Tested in vitro for cytotoxicity in MOLT-4 cell line of Leukemia; conditions: Homo sapiens, read-out: Log TGI (converted); procedure, shortened: as §1
CAKI-1 [1] = assay: Tested in vitro for cytotoxicity in CAKI-1 cell lines; conditions: Homo sapiens; procedure, shortened: as §1
XF498 = assay: Tested in vitro for cytotoxicity in XF498 cell line of CNS Cancer; conditions: Homo sapiens, read-out: Log TGI (converted)
Procedure, shortened: (§3)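 Compound DMSO solutions diluted 500-fold into aqueous medium; the resulting solutions or suspensions were added to cultured human tumor cells for 48 h. Growth was read colorimetrically, either by tetrazolium reduction to formazan by viable cells or by a protein stain for total cellular protein.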

IGROV-1 = assay: Tested in vitro for cytotoxicity in IGROV1 cell lines; conditions: Homo sapiens; procedure, shortened: as §1
SK-MEL-5 = assay: Tested in vitro for cytotoxicity in SK-MEL-5 cell line of Melanoma; conditions: Homo sapiens, read-out: Log TGI (converted); procedure, shortened: as §2
HL-60 = assay: Tested in vitro for cytotoxicity in HL-60(TB) cell line of Leukemia; conditions: Homo sapiens, read-out: Log TGI (converted)
Procedure, shortened: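 Compounds were dissolved in DMSO and diluted 500-fold in aqueous medium. Aliquots of the resulting solution or suspension were added to the cultured cells for 48 h. Growth was read colorimetrically, either by tetrazolium reduction to formazan in viable cells or by a total-protein stain.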

SF-539 = assay: Tested in vitro for cytotoxicity in SF-539 cell line of CNS Cancer; conditions: Homo sapiens, read-out: Log TGI (converted); procedure, shortened: as §1
UACC-62 = assay: Tested in vitro for cytotoxicity in UACC-62 cell line of Melanoma; conditions: Homo sapiens, read-out: Log TGI (converted); procedure, shortened: as §2
NCI-H460 = assay: Tested in vitro for cytotoxicity in NCI-H460 cell line of Non-Small Cell Lung Cancer; conditions: Homo sapiens, read-out: Log TGI (converted); procedure, shortened: as §1
UACC-257 = assay: Tested in vitro for cytotoxicity in UACC-257 cell line of Melanoma; conditions: Homo sapiens, read-out: Log TGI (converted); procedure, shortened: as §2
KM-20L2 = assay: Tested in vitro for cytotoxicity in KM20L2 cell line of Colon Cancer; conditions: Homo sapiens, read-out: Log TGI (converted); procedure, shortened: as §3
ACHN = assay: Tested in vitro for cytotoxicity in ACHN cell line of Renal cancer; conditions: Homo sapiens, read-out: Log TGI (converted); procedure, shortened: as §1
SK-OV-3 = assay: Tested in vitro for cytotoxicity in SK-OV-3 cell line of Ovarian Cancer; conditions: Homo sapiens, read-out: Log TGI (converted); procedure, shortened: as §2
SW-620 = assay: Tested in vitro for cytotoxicity in SW-620 cell line of Colon Cancer; conditions: Homo sapiens, read-out: Log TGI (converted); procedure, shortened: as §2
M19-MEL = assay: Tested in vitro for cytotoxicity in M19-MEL cell line of Melanoma; conditions: Homo sapiens, read-out: Log TGI (converted); procedure, shortened: as §1
DLD-1 = assay: Tested in vitro for cytotoxicity in DLD-1 cell line of Colon Cancer; conditions: Homo sapiens, read-out: Log TGI (converted); procedure, shortened: as §1
OVCAR-8 = assay: Tested in vitro for cytotoxicity in OVCAR-8 cell line of Ovarian Cancer; conditions: Homo sapiens, read-out: Log TGI (converted); procedure, shortened: as §1
CAKI-1 [2] = assay: Tested in vitro for cytotoxicity in CAKI-1 cell line of Renal cancer; conditions: Homo sapiens, read-out: Log TGI (converted); procedure, shortened: as §1
786-0 = assay: Tested in vitro for cytotoxicity in 786-0 cell line of Renal cancer; conditions: Homo sapiens, read-out: Log TGI (converted); procedure, shortened: as §1
SF-268 = assay: Tested in vitro for cytotoxicity in SF-268 cell lines; conditions: Homo sapiens; procedure, shortened: as §1

Q: What does the source list for `COc1ccc2[nH]c3c(C)c4cc[n+](C)cc4c(C)c3c2c1`?
A: TGI (LXFL 529): 10 µM; GI50 (A549): 1.52 µM; TGI (SK-MEL-2): 63.1 µM; TGI (U-251): 5.01 µM; TGI (HOP-18): > 100 µM; GI50 (Malme-3M): 5.27 µM; GI50 (DMS-114): 0.811 µM; TGI (RXF 631): > 100 µM; TGI (SK-MEL-28): 50.1 µM; TGI (SNB-78): 10 µM; TGI (HOP-62): 6.31 µM; TGI (MOLT-4): > 100 µM; GI50 (CAKI-1 [1]): 48.2 µM; TGI (XF498): 10 µM; GI50 (IGROV-1): 3.62 µM; TGI (SK-MEL-5): 20 µM; TGI (HL-60): > 100 µM; TGI (SF-539): 6.31 µM; TGI (UACC-62): > 100 µM; TGI (NCI-H460): 79.4 µM; TGI (UACC-257): > 100 µM; TGI (KM-20L2): > 100 µM; TGI (ACHN): > 100 µM; TGI (SK-OV-3): > 100 µM; TGI (SW-620): > 100 µM; TGI (M19-MEL): 25.1 µM; TGI (DLD-1): > 100 µM; TGI (OVCAR-8): 31.6 µM; TGI (CAKI-1 [2]): > 100 µM; TGI (786-0): 5.01 µM; GI50 (SF-268): 0.409 µM
